Results reported in ChEMBL document CHEMBL3352141, “Carboline- and phenothiazine-derivated heterocycles as potent SIGMA-1 protein ligands” (Eur J Med Chem, 2015).

Experiments:
[1] = molecular target: Sigma non-opioid intracellular receptor 1 (Homo sapiens, UniProt Q99720); experiment: Displacement of [3H](+)-pentazocine from human sigma 1 receptor in human Jurkat cell membranes incubated for 2 hrs by liquid scintillation counting
[2] = Displacement of [3H]-DTG from human sigma 2 receptor in human Jurkat cell membranes incubated for 1 hr by liquid scintillation counting
Procedure, shortened: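 Competition binding on Jurkat cell membranes (10–20 µg protein per tube) with 25 nM [3H]-DTG, plus (+)-pentazocine to saturate sigma-1 sites, across a range of test concentrations. Incubation was 1 h at room temperature in 5 mM Tris/HCl, pH 7.4. Bound ligand was separated by rapid GF/B filtration with ice-cold NaCl washes and counted by liquid scintillation. Nonspecific binding was measured under similar conditions.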

Jurkat [3] = experiment: Selectivity index, ratio of Ki for human sigma 2 receptor in human Jurkat cell membranes to Ki for human sigma 1 receptor in human Jurkat cell membranes; format: cell-based
Procedure, shortened: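 The ratio divides sigma-2 Ki by sigma-1 Ki, both measured on Jurkat membranes. Sigma-2 used 25 nM [3H]-DTG with (+)-pentazocine masking, 1 h at room temperature. Sigma-1 used 15 nM [3H](+)-pentazocine, 2 h at 37 °C. Both assays ran in 5 mM Tris/HCl, pH 7.4, with filtration and scintillation read-out.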

[4] = Cytotoxicity against human SH-SY5Y cells after 72 hrs by MTT assay; format: cell-based
Procedure, shortened: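 SH-SY5Y neuroblastoma cells were grown in DMEM with 2 mM L-glutamine, streptomycin, 100 IU/mL penicillin, 1 mM non-essential amino acids and 10% heat-inactivated FBS at 37 °C under 5% CO2. Cells were seeded at 2000 per well and serum-starved 24 h, then exposed to a concentration series in <0.1% DMSO. Viability was read by colorimetric MTT. IC50 is the mean of 2–3 independent experiments.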

[5] = Selectivity index, ratio of IC50 for human SH-SY5Y cells to Ki for human sigma 1 receptor in human Jurkat cell membranes
[6] = Displacement of [3H]-DTG from rat cerebral cortex membrane sigma 2 receptor incubated for 1 hr by liquid scintillation counting; format: tissue-based
Jurkat [7] = experiment: Selectivity index, ratio of Ki for sigma 2 receptor in rat cerebral cortex membranes to Ki for human sigma 1 receptor in human Jurkat cell membranes; format: cell-based

Sequence of Sigma non-opioid intracellular receptor 1 (Q99720 whole entry): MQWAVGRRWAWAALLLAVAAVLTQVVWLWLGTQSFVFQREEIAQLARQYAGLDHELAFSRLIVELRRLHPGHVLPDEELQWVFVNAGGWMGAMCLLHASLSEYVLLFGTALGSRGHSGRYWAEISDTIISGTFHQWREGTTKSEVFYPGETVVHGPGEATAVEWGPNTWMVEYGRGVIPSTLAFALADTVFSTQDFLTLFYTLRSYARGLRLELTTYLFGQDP

SMILES	Ki [1]	Ki [6]	Ki [2]	Ratio Ki (Jurkat [3])	IC50 [4]	Selectivity Index [5]	Ratio Ki (Jurkat [7])
CN(CCCN1c2ccccc2Sc2ccccc21)Cc1ccccc1	28 nM		280 nM	10	17.1 µM	611	
c1ccc2c(c1)CN(CCCN1c3ccccc3Oc3ccccc31)C2	> 200 nM		140 nM	< 1	11 µM	<55	
O=C(CCCN1CCC(O)(c2ccc(Cl)cc2)CC1)c1ccc(F)cc1 [HALOPERIDOL]			175 nM				
O=C1C2Cc3ccccc3CN2C(=O)N1CCCN1Cc2ccccc2C1 (stereo unspecified)	5.3 nM	416 nM	416 nM	103			78
CN(CCCN1C(=O)[C@@H]2Cc3ccccc3CN2C1=O)Cc1ccccc1		496 nM	496 nM		> 100 µM		
CN(CCCN1CCc2oc3ccccc3c2C1)Cc1ccccc1	2 nM		< 10 nM	< 5	68.9 µM	34450	
CN(CCCN1CCc2[nH]c3ccccc3c2C1)Cc1ccccc1	18 nM		130 nM	7	16.9 µM	939	
c1ccc2c(c1)CN(CCCN1CCc3c([nH]c4ccccc34)C1)C2	8 nM		110 nM	14	24.9 µM	3112	
CN(CCCn1c(=O)oc2cc3c(cc21)C(c1ccc(Cl)cc1)CC3=O)Cc1ccccc1 (stereo unspecified)	160 nM		50 nM	0.3	5 µM	31	
CN(CCCN1c2ccccc2Oc2ccccc21)Cc1ccccc1	> 200 nM		180 nM	< 1	71.9 µM	<350	
CN(CCCN1CCc2oc3ccccc3c2C1)CCc1ccccc1	2.5 nM		78 nM	31	25.4 µM	10160	
c1ccc2c(c1)CN(CCCN1c3ccccc3Sc3ccccc31)C2	12 nM		94 nM	8	83.3 µM	6942	
CN(CCCn1c(=O)oc2cc3c(cc21)C(c1ccccc1)CC3=O)Cc1ccccc1 (stereo unspecified)	72 nM		180 nM	2.5	> 100 µM	>1389	
CN(CCCN1C(=O)[C@H]2Cc3ccccc3CN2C1=O)Cc1ccccc1		764 nM	764 nM		19.5 µM		
c1ccc2c(c1)CN(CCCN1CCc3[nH]c4ccccc4c3C1)C2	72 nM		180 nM	2.5	50 µM	694	
c1ccc2c3c([nH]c2c1)CN(CCCN1CCCC1)CC3	> 200 nM		> 400 nM		32.9 µM	<160	
c1ccc2c(c1)CN(CCCN1CCc3oc4ccccc4c3C1)C2	11 nM		9.9 nM	0.9	78.9 µM	7173	

The next lines start with results.

Ki [1]	Ki [6]	SMILES	Ki [2]	Ratio Ki (Jurkat [3])	IC50 [4]	Selectivity Index [5]	Ratio Ki (Jurkat [7])
6.2 nM		CN(CCCN1CCc2c([nH]c3ccccc23)C1)Cc1ccccc1	15 nM	2.4	19.7 µM	3177	
11 nM		CN(CCCN1CCc2c([nH]c3ccccc23)C1c1ccccc1)CCc1ccccc1 (stereo unspecified)	93 nM	8	11.8 µM	1073	
11 nM		CN(CCCN1c2ccccc2Sc2ccccc21)CCc1ccccc1	310 nM	28	8.6 µM	782	
7.2 nM		CN(CCCN1CCc2c([nH]c3ccccc23)C1)CCc1ccccc1	91 nM	13	11.6 µM	1611	
11 nM		CN(CCCN1CCc2[nH]c3ccccc3c2C1)CCc1ccccc1	200 nM	18	33.2 µM	3018	
18 nM		CN(CCCN1c2ccccc2Oc2ccccc21)CCc1ccccc1	80 nM	4	46.9 µM	2606	
36 nM		c1ccc(C2c3[nH]c4ccccc4c3CCN2CCCN2CCCC2)cc1 (stereo unspecified)	310 nM	9	47.8 µM	1328	
4.3 nM		CN(CCCN1CCc2c([nH]c3ccccc23)C1c1ccccc1)Cc1ccccc1 (stereo unspecified)	100 nM	23	9.3 µM	2163	
8.4 nM		c1ccc(C2c3[nH]c4ccccc4c3CCN2CCCN2Cc3ccccc3C2)cc1 (stereo unspecified)	110 nM	13	18.3 µM	2179	
